MOR-DOR ag: agonists of OPRM1-OPRD1 heterodimerization, primary screen, cell-based, luminescence; Mu-type opioid receptor (Homo sapiens) + Delta-type opioid receptor (Homo sapiens), …; cells; activation, % at 9.3 µM; actives 0.3% (n = 340,000); AID 504326, 2011; in the data active = activation above about 18%;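 note: 0% = vehicle-treated cells and 100% = reference agonist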
OPRM1-OPRD1 inv: inverse agonists of MOR-DOR heterodimerization, primary screen, cell-based, luminescence; Mu-type opioid receptor (Homo sapiens) + Delta-type opioid receptor (Homo sapiens), …; cell-based MOR-DOR heterodimer luminescence, inverse agonism; inhibition, % at 9.3 µM; actives 0.21% (n = 340,000); AID 504357, 2011; in the data active = inhibition above about 22%, passing the limit was not always enough;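 note: 0% = cells with DMSO and 100% = wells without cells with DMSO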
Arrestin-AP2 inh: inhibitors of beta-arrestin/AP2 binding, primary screen, biochemical, GPCR trafficking, flow cytometry; beta-arrestin 1 C-terminal peptide binding to AP2 beta2-adaptin appendage (human); FITC-arrestin peptide / GST-AP2 beads; AP2 beta2 appendage carries R879A mutation; inhibition, % at 10 µM; actives 0.31% (n = 340,000);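 active = inhibition above a set limit, near 3 SD of compounds lacking own fluorescence, cut at about 54% in these data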;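 note: plate controls were DMSO wells for no effect and 5 µM unlabelled arrestin peptide for full effect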
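System: GST-AP2 R879A glutathione beads; medium: PBS, Tween 20 0.05%, BSA 0.1%; reagent: fluorescein-tagged arrestin peptide at 50 nM final; schedule: pre-incubation 12 min, peptide binding 1 h, room temperature; detection: flow cytometry, FL1 (488/535 nm); read-out: inhibition as reduced fluorescein signal on beads, percent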
HTR5A inv ctr: HTR5A inverse agonists in luminescence cell assay, primary screen, counter-screen for OPRM1-OPRD1 heterodimer inverse agonist project, full-deck HTS; HTR5A cell line, inverse agonism; actives 0.083% (n = 340,000); inhibition, % at 9.3 µM; in the data active = inhibition mostly above about 23%, no sharp cut-off; inactive = mostly below about 18%;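 note: 0% = cells with DMSO and 100% = no-cell wells with DMSO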
Target sequence (P47898 whole entry, looked up): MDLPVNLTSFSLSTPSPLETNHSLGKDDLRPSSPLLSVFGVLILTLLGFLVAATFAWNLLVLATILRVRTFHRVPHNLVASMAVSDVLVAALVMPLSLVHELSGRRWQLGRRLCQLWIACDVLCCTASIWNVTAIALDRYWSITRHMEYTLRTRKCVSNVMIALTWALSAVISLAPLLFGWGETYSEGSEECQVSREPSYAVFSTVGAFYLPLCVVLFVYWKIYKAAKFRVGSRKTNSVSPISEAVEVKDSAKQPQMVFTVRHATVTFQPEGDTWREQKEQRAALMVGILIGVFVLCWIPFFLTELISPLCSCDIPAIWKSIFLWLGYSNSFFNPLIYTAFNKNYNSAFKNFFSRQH
HTR5A ag: HTR5A agonists in luminescence cell assay, primary screen, counter-screen for OPRM1-OPRD1 heterodimer agonist project, full-deck HTS; actives 0.61% (n = 340,000); activation, % at 9.3 µM; cell-based; in the data active = activation mostly above about 9.5%, no sharp cut-off; inactive = mostly below about 7.6%;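 note: 0% = cells with vehicle only and 100% = reference agonist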
DAGLB inhibitor: DAGLB lipase inhibitors, primary screen, biochemical, fluorescence, HTS. inhibition, % at 5.17 µM. actives 0.059% (n = 340,000). HEK293T DAGLB membrane lysate, EnzChek fluorogenic substrate. Diacylglycerol lipase-beta (Homo sapiens), Q8NCG7; in the data active = inhibition above about 34%;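 note: 0% = enzyme with vehicle and 100% = wells lacking enzyme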
Starred values were filed as active, the others as inactive; nt = no result given. Rows were chosen to be rich in hits. Some 1.4% of all compounds tested hit in one or more screens of this group.

SMILES	MOR-DOR ag	OPRM1-OPRD1 inv	Arrestin-AP2 inh	HTR5A inv ctr	HTR5A ag	DAGLB inhibitor
N#CC(=Cc1ccnc2ccccc12)c1ccccc1	nt	nt	nt	nt	nt	0
C=CCN1C=C2C(=O)C(C)(OC(=O)C3CCCC3)C(=O)C(c3ccccc3)=C2C=C1CCCC(=O)OC (stereo unspecified)	6	-32	26	22	12*	0
CCC(C(=O)NCCCN1CCN(C)CC1)n1nc(C)c2sc3ccccc3c2c1=O (stereo unspecified)	0	-1	6	-8	-5	1
C[C@@H]1CN([C@@H](C)CO)S(=O)(=O)c2ccc(Br)cc2O[C@H]1CN(C)C(=O)c1cccc(F)c1	nt	nt	nt	nt	nt	3
O=C(Nc1ccc(-c2noc(COc3ccccc3Cl)n2)cc1)c1ccco1	3	-11	8	-21	12*	-7
COc1cc(N=Nc2ccc(C)cc2S(N)(=O)=O)c(C)cc1N	-2	12	3	-35	9.8*	29
CC(=O)Nc1ccc(-c2csc(Nc3ccc(Cl)cn3)n2)cc1	2	-8	-8	-28	11*	1
CC(=O)Nc1sc2c(c1C(c1cccs1)N1CCOCC1)CCCC2 (stereo unspecified)	-1	3	31	-5	13*	0
CC(=O)Nc1ccc(-n2c(C)nc(=O)c(-c3ccccc3)c2C)cc1	-2	10	8	-4	10*	5
CN(C)C(CNC(=O)c1cccc(S(=O)(=O)N2CCN(c3ccc(F)cc3)CC2)c1)c1ccccc1 (stereo unspecified)	7	-36	8	-7	3	-1
Cc1cccc(NC(=O)c2cc(-c3cccnc3)nc3c(C)cccc23)n1	8	-45	18	-9	11*	0
C#CCNC(=O)C1=C[C@@H](c2ccc3c(c2)OCO3)[C@H](CCCO)[C@@H](OCC)O1	-2	11	3	20	11*	3
CC(C)c1ccc(NC(=O)c2ccccc2NC(=O)C2CC=CCC2C(=O)O)cc1 (stereo unspecified)	-1	4	12	0	0	7
CCOC(=O)C1=C(COC(=O)Cc2ccccc2[N+](=O)[O-])NC(=O)NC1C (stereo unspecified)	nt	nt	nt	nt	nt	-1
COc1ccc(CC(=O)N(C)Cc2ccc(C(C)(C)C)cc2)cc1S(=O)(=O)N1CCOCC1	0	2	0	-1	4	-3
CC1=NN(c2ccccc2)C(=O)/C1=C/C=C/C=C/N(C)C	-6	33*	1	22*	-8	15
O=C(CCCCCn1c(=S)[nH]c2cc3c(cc2c1=O)OCO3)N1CCN(c2ccccc2)CC1	1	-3	4	1	0	0
COC(=O)C(C(=O)OC)[C@@H]1C=C[C@H](C[N+](=O)[O-])N(C(C)=O)C1	-2	10	0	-20	5	-2
O=C(CCc1nnc(Cc2c[nH]c3ccccc23)o1)NCCC1CCCCO1 (stereo unspecified)	nt	nt	nt	nt	nt	-2
FC(F)(F)c1cnc(NNC(=S)Nc2ccc(Cl)cc2)c(Cl)c1	-10	49*	-3	49*	-10	-10
COc1ccc(C2c3cc(OC)c(OC)cc3CC3C(=O)OCC32)cc1OC (stereo unspecified)	-1	5	11	-10	2	2
O=C1COc2ccc(C(=O)COC(=O)c3ccc([N+](=O)[O-])cc3Cl)cc2N1	11	-68	7	-9	-1	2
O=C(c1ccc(S(=O)(=O)NCc2ccco2)cc1)N1CCN(Cc2ccc3c(c2)OCO3)CC1	1	-6	13	-6	3	-1
CCN(CC)C(=O)C1=C(C)N(Cc2ccccc2)C(=O)C(CC(=O)NCc2ccco2)C1 (stereo unspecified)	nt	nt	nt	nt	nt	2
Cc1nn(-c2ccccc2)c(Cl)c1CN(C(=O)CCl)c1ccc(Cl)cc1	67*	-361	-4	-50	50*	7
SMILES	MOR-DOR ag	OPRM1-OPRD1 inv	Arrestin-AP2 inh	HTR5A inv ctr	HTR5A ag	DAGLB inhibitor
C[C@H](CO)N1C[C@H](C)[C@@H](CN(C)Cc2ccccc2)OCc2cnnn2CCCC1=O	nt	nt	nt	nt	nt	-5
CCCNC(=S)N1CCN(Cc2ccc3c(c2)OCO3)CC1	1	-5	0	-28	12*	1
Cc1c(C(=O)OC2CCCC2)[nH]c2c1C(=O)CC(c1ccco1)C2 (stereo unspecified)	1	-6	0	-28	10*	-5
Cc1ccc(C(=O)N/N=C/c2cc(Br)ccc2O)cn1	1	-5	-14	-38	10*	3
CCSc1nnc(NC(=O)C2C3C=CC(C3)C2C(=O)O)s1 (stereo unspecified)	-1	7	21	15	1	-3
CCOc1ccc(S(=O)(=O)NCCC(=O)N(CC)CC(=O)Nc2c(F)cccc2F)cc1	0	-1	-2	-15	5	1
Cc1nn(-c2ccccc2)c(Cl)c1CN(C(=O)CCl)c1cccc2ccccc12	52*	-271	1	-20	40*	-4
COc1ccc(CN2CCC[C@]3(N[C@H](c4ccc(C(F)(F)F)cc4)[C@@H]4C(=O)N(C)C(=O)[C@@H]43)C2=O)cc1	nt	nt	nt	nt	nt	0
CC(NC(=O)c1cc(COc2ccc(-n3cncn3)cc2)on1)c1ccc(F)cc1 (stereo unspecified)	nt	nt	nt	nt	nt	-5
O=C(N/C(=C/c1ccccc1Cl)C(=O)N1CCCC1)c1ccccc1	0	-1	-6	3	14*	-2
COC(=O)c1c(C)[nH]c(C(=O)COC(=O)CCc2ccc(OC)c(OC)c2)c1C	nt	nt	nt	nt	nt	-3
Cc1cc(C)nc(N2CCCC(C(=O)NCc3cccc(C(F)(F)F)c3)C2)n1 (stereo unspecified)	-2	12	26	-12	12*	-1
CCOC(=O)c1c(C)[nH]c(C(=O)OCC(=O)NCc2ccco2)c1C	nt	nt	nt	nt	nt	-3
CN(C(=O)c1cccc(NC(=O)Cc2cccc(NC(=O)C3CCN(C(=O)c4ccccc4)CC3)c2)c1)C1CC1	-1	4	6	-31	9.1*	0
CCOc1[nH]n(-c2ccccc2)c(=O)c1C=Nc1ccc(C)cc1	-1	6	5	-7	-1	1
O=c1c(Cl)c(N2CCOCC2)cnn1-c1ncc(C(F)(F)F)cc1Cl	-1	7	-2	3	1	-2
C[C@@H]1CN([C@H](C)CO)C(=O)CCCn2nncc2CO[C@H]1CN(C)C(=O)Nc1ccc(N2CCN(C)CC2)cc1	nt	nt	nt	nt	nt	-1
CCCN1CCN(CCCNC(=O)C(CC)n2nc(C)c3sc4ccccc4c3c2=O)CC1 (stereo unspecified)	-3	15	-9	6	10*	0
CCOC(=O)N1CCN(C(=O)c2ccc(S(=O)(=O)NCc3ccco3)cc2)CC1	0	-1	2	10	-4	3
CC(=O)N(Cc1c(C)nn(-c2ccccc2)c1Cl)c1ccc(Cl)cc1	-2	9	-9	17	-3	-6
